Test results taken from ChEMBL document CHEMBL1132193, “Fluorescent pseudo-peptide linear vasopressin antagonists: design, synthesis, and applications” (J Med Chem, 1999).
Where a SMILES comes first, the peptide text is derived from it. [ ]: non-standard residue; d: D form. The star is where a group is joined. X1 = O=C(Cc1ccc(O)cc1)*

Tests used:
Vasopressin V1b receptor [1] = target: T1, Vasopressin V1b receptor (Homo sapiens, UniProt P47901); experiment: Compound was tested for its ability to displace [125I]- HO-LVA ligand from human Vasopressin V1b receptor in the membranes of CHO cells; assay type: cell membranes
T1 sequence (P47901 whole entry): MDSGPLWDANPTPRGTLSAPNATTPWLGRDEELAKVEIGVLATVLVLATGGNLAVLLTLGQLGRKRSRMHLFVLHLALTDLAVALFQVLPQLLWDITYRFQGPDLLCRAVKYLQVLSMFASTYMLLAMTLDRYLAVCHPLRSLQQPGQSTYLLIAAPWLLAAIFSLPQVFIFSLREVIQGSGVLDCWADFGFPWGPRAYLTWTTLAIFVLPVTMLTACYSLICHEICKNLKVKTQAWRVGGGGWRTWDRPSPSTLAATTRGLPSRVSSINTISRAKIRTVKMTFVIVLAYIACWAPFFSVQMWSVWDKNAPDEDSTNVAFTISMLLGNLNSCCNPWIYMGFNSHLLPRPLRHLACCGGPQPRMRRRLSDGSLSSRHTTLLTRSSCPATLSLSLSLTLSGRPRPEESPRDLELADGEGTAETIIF
Outline: (§1)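 Human V1b receptor in CHO cell membranes; competition against 1 nM [125I]HO-LVA. Membranes at 0.5–1 μg protein/assay, 1 h at 30 °C. Competitor spanned 1 pM to 10 μM; nonspecific binding with 1 μM unlabeled ligand. Ki = IC50/(1+[*L]/Kd) by nonlinear least-squares fit, ≥3 assays in triplicate.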

Vasopressin V1a receptor = Vasopressin V1a receptor (Homo sapiens, UniProt P37288); experiment: Displacement of [125I]- HO-LVA from human Vasopressin V1a receptor in membranes of CHO cells; assay type: cell membranes
Vasopressin V1a receptor, sequence (P37288 whole entry): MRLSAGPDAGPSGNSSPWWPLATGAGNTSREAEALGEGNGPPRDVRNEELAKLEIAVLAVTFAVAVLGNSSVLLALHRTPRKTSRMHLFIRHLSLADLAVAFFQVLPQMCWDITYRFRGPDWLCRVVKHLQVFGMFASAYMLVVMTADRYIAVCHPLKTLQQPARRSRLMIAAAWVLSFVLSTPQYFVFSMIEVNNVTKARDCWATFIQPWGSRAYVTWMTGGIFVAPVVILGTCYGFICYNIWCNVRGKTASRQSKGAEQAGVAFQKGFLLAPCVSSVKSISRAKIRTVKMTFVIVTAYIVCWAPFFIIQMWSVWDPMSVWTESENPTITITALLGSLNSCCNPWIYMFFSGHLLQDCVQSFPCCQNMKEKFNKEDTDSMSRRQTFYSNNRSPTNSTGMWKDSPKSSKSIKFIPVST
Outline: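 CHO membranes expressing human V1a receptor (0.5–1 μg protein/assay), 50–70 pM [125I]HO-LVA. Incubated 1 h at 30 °C, equilibrium by 30 min. Competitor 1 pM to 10 μM; 1 μM unlabeled ligand defined nonspecific binding. Ki = IC50/(1+[*L]/Kd), nonlinear least-squares; at least three assays in triplicate.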

Oxytocin receptor = target: T2, Oxytocin receptor (Homo sapiens, UniProt P30559); experiment: The inhibition constant (Ki(nM)) by displacement of [125I]- HO-LVA radiolabeled ligand using membranes of CHO cells of human Oxytocin receptor; assay type: cell membranes
T2 sequence (P30559 whole entry): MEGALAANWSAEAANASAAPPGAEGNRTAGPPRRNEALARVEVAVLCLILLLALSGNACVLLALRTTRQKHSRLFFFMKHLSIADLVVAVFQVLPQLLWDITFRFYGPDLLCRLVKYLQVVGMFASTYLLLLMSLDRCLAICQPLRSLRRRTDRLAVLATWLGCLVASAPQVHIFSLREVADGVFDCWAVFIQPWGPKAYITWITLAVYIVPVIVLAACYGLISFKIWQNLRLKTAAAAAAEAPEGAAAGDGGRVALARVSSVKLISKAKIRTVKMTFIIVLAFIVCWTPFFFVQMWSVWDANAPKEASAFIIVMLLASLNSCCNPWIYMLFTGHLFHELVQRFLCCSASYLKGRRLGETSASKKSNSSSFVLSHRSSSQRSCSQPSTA

Vasopressin V2 receptor [2] = target: T3, Vasopressin V2 receptor (Homo sapiens, UniProt P30518); experiment: Compound was tested for its ability to of [125I]- HO-LVA radiolabeled ligand using membranes of CHO cells of human Vasopressin V2 receptor; assay type: cell-based
T3 sequence (P30518 whole entry): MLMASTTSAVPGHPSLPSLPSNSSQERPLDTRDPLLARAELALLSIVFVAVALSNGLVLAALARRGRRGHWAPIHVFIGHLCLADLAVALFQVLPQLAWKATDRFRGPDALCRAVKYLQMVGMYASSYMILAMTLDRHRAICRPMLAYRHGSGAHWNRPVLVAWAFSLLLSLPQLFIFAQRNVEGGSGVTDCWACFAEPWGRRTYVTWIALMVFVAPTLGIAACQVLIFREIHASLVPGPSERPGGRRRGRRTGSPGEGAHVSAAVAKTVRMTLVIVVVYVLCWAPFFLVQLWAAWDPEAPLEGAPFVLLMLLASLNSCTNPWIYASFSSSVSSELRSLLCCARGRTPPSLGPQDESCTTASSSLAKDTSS

Vasopressin V2 receptor [3] = target: T3, Vasopressin V2 receptor; experiment: The inhibition constant (Ki(nM)) by displacement of [125I]- HO-LVA radiolabeled ligand using membranes of CHO cells of human Vasopressin V2 receptor; assay type: cell membranes
Vasopressin V1b receptor [4] = target: T1, Vasopressin V1b receptor; experiment: The inhibition constant (Ki(nM)) by displacement of [125I]- HO-LVA radiolabeled ligand using membranes of CHO cells of human Vasopressin V1b receptor; assay type: cell membranes; outline: as §1

SMILES: COc1ccc(C[C@@H](NC(=O)Cc2ccc(O)cc2)C(=O)N[C@@H](Cc2ccccc2)C(=O)N[C@@H](CCC(N)=O)C(=O)N[C@@H](CC(N)=O)C(=O)N[C@@H](CCCN=C(N)N)C(=O)N2CCC[C@H]2C(=O)N[C@@H](CCCN=C(N)N)C(N)=O)cc1 (X1-[dY](Me)FQNRPR-NH2)
- Ki (Vasopressin V1b receptor [1]): 5.9 nM
- Ki (Vasopressin V1a receptor): 0.08 nM
- Ki (Oxytocin receptor): 2.7 nM
- Ki (Vasopressin V2 receptor [2]): 137 nM

SMILES: COc1ccc(C[C@@H](NC(=O)CCc2ccc(O)cc2)C(=O)N[C@@H](Cc2ccccc2)C(=O)N[C@@H](CCC(N)=O)C(=O)N[C@@H](CC(N)=O)C(=O)N[C@@H](CCCCNC(=O)c2ccc3c(c2)C(=O)OC32c3ccc(N(C)C)cc3Oc3cc(N(C)C)ccc32)C(=O)N2CCC[C@H]2C(=O)N[C@@H](CCCNC(=N)N)C(N)=O)cc1
- Ki (Vasopressin V1a receptor): 1.3 nM

SMILES: COc1ccc(C[C@@H](NC(=O)CCc2ccc(O)cc2)C(=O)N[C@@H](Cc2ccccc2)C(=O)N[C@@H](CCC(N)=O)C(=O)N[C@@H](CC(N)=O)C(=O)N[C@@H](CCCNC(=N)N)C(=O)N2CCC[C@H]2C(=O)N[C@@H](CCCCNC(=O)c2ccc3c(c2)C2(OC3=O)c3ccc(N(C)C)cc3Oc3cc(N(C)C)ccc32)C(N)=O)cc1
- Ki (Vasopressin V1a receptor): 0.17 nM

SMILES: COc1ccc(C[C@@H](NC(=O)Cc2ccccc2)C(=O)N[C@@H](Cc2ccccc2)C(=O)N[C@@H](CCC(N)=O)C(=O)N[C@@H](CC(N)=O)C(=O)N[C@@H](CCCN=C(N)N)C(=O)N2CCC[C@H]2C(=O)N[C@@H](CCCN=C(N)N)C(N)=O)cc1
- Ki (Vasopressin V1a receptor; cho): 0.8 nM
- Ki (Oxytocin receptor; cho): 1.1 nM
- Ki (Vasopressin V2 receptor [3]; cho): 282 nM
- Ki (Vasopressin V1b receptor [4]; cho): 9.4 nM

SMILES: COc1ccc(C[C@@H](NC(=O)CCc2ccc(O)cc2)C(=O)N[C@@H](Cc2ccccc2)C(=O)N[C@@H](CCC(N)=O)C(=O)N[C@@H](CC(N)=O)C(=O)N[C@@H](CCCCNC(=O)c2ccc3c(c2)C(=O)OC32c3ccc(O)cc3Oc3cc(O)ccc32)C(=O)N2CCC[C@H]2C(=O)N[C@@H](CCCNC(=N)N)C(N)=O)cc1
- Ki (Vasopressin V1a receptor): 5.6 nM

SMILES: COc1ccc(C[C@@H](NC(=O)CCc2ccc(O)cc2)C(=O)N[C@@H](Cc2ccccc2)C(=O)N[C@@H](CCC(N)=O)C(=O)N[C@@H](CC(N)=O)C(=O)N[C@@H](CCCNC(=N)N)C(=O)N2CCC[C@H]2C(=O)N[C@@H](CCCCNC(=O)c2ccc3c(c2)C2(OC3=O)c3ccc(O)cc3Oc3cc(O)ccc32)C(N)=O)cc1
- Ki (Vasopressin V1a receptor): 0.23 nM

SMILES: COc1ccc(C[C@@H](NC(=O)CCc2ccc(O)cc2)C(=O)N[C@@H](Cc2ccccc2)C(=O)N[C@@H](CCC(N)=O)C(=O)N[C@@H](CC(N)=O)C(=O)N[C@@H](CCCNC(=N)N)C(=O)N2CCC[C@H]2C(=O)N[C@@H](CCCCNC(=O)c2ccc3c(c2)C(=O)OC32c3ccc(N(C)C)cc3Oc3cc(N(C)C)ccc32)C(N)=O)cc1
- Ki (Vasopressin V1a receptor): 0.07 nM
- Ki (Oxytocin receptor): 1.2 nM
- Ki (Vasopressin V2 receptor [3]): 7500 nM
- Ki (Vasopressin V1b receptor [4]): 27 nM

SMILES: COc1ccc(C[C@@H](NC(=O)CCc2ccc(O)cc2)C(=O)N[C@@H](Cc2ccccc2)C(=O)N[C@@H](CCC(N)=O)C(=O)N[C@@H](CC(N)=O)C(=O)N[C@@H](CCCCNC(=O)c2ccc3c(c2)C2(OC3=O)c3ccc(N(C)C)cc3Oc3cc(N(C)C)ccc32)C(=O)N2CCC[C@H]2C(=O)N[C@@H](CCCNC(=N)N)C(N)=O)cc1
- Ki (Vasopressin V1a receptor): 3.3 nM

SMILES: CCN(CC)c1ccc2c(-c3ccccc3C(=O)N[C@H](Cc3ccc(OC)cc3)C(=O)N[C@@H](Cc3ccccc3)C(=O)N[C@@H](CCC(N)=O)C(=O)N[C@@H](CC(N)=O)C(=O)N[C@@H](CCCNC(=N)N)C(=O)N3CCC[C@H]3C(=O)N[C@@H](CCCNC(=N)N)C(=O)N[C@@H](Cc3ccc(O)cc3)C(N)=O)c3ccc(=[N+](CC)CC)cc-3oc2c1
- Ki (Vasopressin V1a receptor; cho): > 500 nM

SMILES: COc1ccc(C[C@@H](NC(=O)CCc2ccc(O)cc2)C(=O)N[C@@H](Cc2ccccc2)C(=O)N[C@@H](CCC(N)=O)C(=O)N[C@@H](CC(N)=O)C(=O)N[C@@H](CCCNC(=N)N)C(=O)N2CCC[C@H]2C(=O)N[C@@H](CCCCNC(=O)c2ccc3c(c2)C(=O)OC32c3ccc(O)cc3Oc3cc(O)ccc32)C(N)=O)cc1
- Ki (Vasopressin V1a receptor): 0.17 nM
- Ki (Oxytocin receptor): 1.6 nM
- Ki (Vasopressin V2 receptor [3]): 9200 nM
- Ki (Vasopressin V1b receptor [4]): 142 nM
